From ChEMBL document CHEMBL2401703, “Synthesis of pyrazolo[1,5-a][1,3,5]triazine derivatives as inhibitors of thymidine phosphorylase” (Eur J Med Chem, 2013)
Calls of active or inactive are those of the source. The rule behind the calls is not given here.

Legend:
[1] = target: Thymidine phosphorylase (Escherichia coli K-12) (UniProt P07650); experiment: Inhibition of recombinant Escherichia coli thymidine phosphorylase using thymidine as substrate at 50 uM by UV-spectrophotometric analysis relative to control
Outline: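 TP (1.5 U/ml stock in pH 7.0 phosphate buffer) mixed with compound in DMSO (DMSO alone as blank) and thymidine (5 mM stock, 200 µl into 1 ml total) in pH 7.4 phosphate buffer. Absorbance decrease at 290 nm read at 4, 8, 12, 16 and 20 min. Velocity taken from the slope of a linear fit. Percent inhibition calculated versus the blank.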

Thymidine phosphorylase = Thymidine phosphorylase (Escherichia coli K-12, UniProt P07650); experiment: Inhibition of recombinant Escherichia coli thymidine phosphorylase using thymidine as substrate by UV-spectrophotometric analysis
[2] = target: Thymidine phosphorylase (Escherichia coli K-12) (UniProt P07650); experiment: Ratio of 7-deazaxanthine IC50 to compound IC50 for recombinant Escherichia coli thymidine phosphorylase
[3] = target: Thymidine phosphorylase (Escherichia coli K-12) (UniProt P07650); experiment: Non-competitive inhibition of recombinant Escherichia coli thymidine phosphorylase using thymidine as substrate at 0.01 to 0.2 uM by Lineweaver-burk plot analysis

Chain of Thymidine phosphorylase (Escherichia coli K-12) (P07650 whole entry, looked up): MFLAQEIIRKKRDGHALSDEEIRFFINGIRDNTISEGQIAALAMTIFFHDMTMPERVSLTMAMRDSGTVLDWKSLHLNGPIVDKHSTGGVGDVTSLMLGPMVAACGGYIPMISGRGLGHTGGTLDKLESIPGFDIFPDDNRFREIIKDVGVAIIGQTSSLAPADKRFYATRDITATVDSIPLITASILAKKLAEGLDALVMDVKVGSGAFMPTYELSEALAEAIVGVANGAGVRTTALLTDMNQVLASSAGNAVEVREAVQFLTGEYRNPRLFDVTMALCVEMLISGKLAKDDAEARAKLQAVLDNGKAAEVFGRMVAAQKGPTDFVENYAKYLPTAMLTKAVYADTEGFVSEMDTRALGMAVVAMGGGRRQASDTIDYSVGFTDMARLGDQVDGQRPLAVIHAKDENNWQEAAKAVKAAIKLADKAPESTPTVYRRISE
Chain of Thymidine phosphorylase (P07650 whole entry): as the sequence (P07650 whole entry, looked up) above

SMILES	inhibition [1] [%]	IC50 (Thymidine phosphorylase) [µM]	Ratio IC50 [2]	inhibition [3]
O=c1[nH]c(=O)n2nc(-c3ccc(F)cc3)cc2[nH]1	< 50	–	–	–
O=c1[nH]c(=S)[nH]c2cc(-c3ccc(Br)cc3)nn12	50	34.9	–	–
COc1ccc(-c2cnn3c(=O)[nH]c(=O)[nH]c23)cc1	< 50	–	–	–
O=c1[nH]c(=S)[nH]c2c(-c3ccc(I)cc3)cnn12	–	0.21	150	–
Cc1cnn2c(=O)[nH]c(=O)[nH]c12	< 50	–	–	–
Cc1ccc(-c2cnn3c(=O)[nH]c(=O)[nH]c23)cc1	< 50	–	–	–
O=c1[nH]c(=O)n2ncc(I)c2[nH]1	< 50	–	–	–
O=c1[nH]c(=O)n2ncc(-c3ccc(F)cc3)c2[nH]1	< 50	–	–	–
O=c1[nH]c(=O)n2ncc(-c3ccc(C(F)(F)F)cc3)c2[nH]1	< 50	–	–	–
O=c1[nH]c(=S)[nH]c2c(-c3ccccc3)cnn12	50	26.3	–	–
O=c1[nH]c(=O)n2nc(-c3ccccc3)cc2[nH]1	< 50	–	–	–
Cc1cnn2c(=O)[nH]c(=S)[nH]c12	< 50	87.3	–	–
O=c1[nH]c(=O)n2nc(-c3ccc(Br)cc3)cc2[nH]1	< 50	–	–	–
O=c1[nH]c(=S)[nH]c2c(-c3ccc(Cl)cc3)cnn12	50	0.54	–	–
O=c1[nH]c(=S)[nH]c2cc(-c3ccc(C(F)(F)F)cc3)nn12	50	9.9	–	–
O=c1[nH]c(=O)n2nc(-c3ccc(Cl)cc3)cc2[nH]1	< 50	–	–	–
O=c1[nH]c(=O)n2nc(C(F)(F)F)cc2[nH]1	< 50	–	–	–
O=c1[nH]c(=S)[nH]c2ccnn12	< 50	68.2	–	–
Cc1cc2[nH]c(=S)[nH]c(=O)n2n1	< 50	79.4	–	–
O=c1[nH]c(=S)[nH]c2c(-c3ccc(Br)cc3)cnn12	50	0.63	–	–
CC(C)(C)c1cc2[nH]c(=S)[nH]c(=O)n2n1	50	29.1	–	–
O=c1[nH]c(=S)[nH]c2c(-c3ccc(C(F)(F)F)cc3)cnn12	50	0.24	–	–
CC(C)(C)c1ccc(-c2cc3[nH]c(=S)[nH]c(=O)n3n2)cc1	50	6.6	–	–
O=c1[nH]c(=O)n2ncc(Br)c2[nH]1	< 50	–	–	–
COc1ccc(-c2cc3[nH]c(=O)[nH]c(=O)n3n2)cc1	< 50	–	–	–
O=c1[nH]c(=S)[nH]c2cc(-c3ccc(F)cc3)nn12	50	41.7	–	–

SMILES	inhibition [1] [%]	IC50 (Thymidine phosphorylase) [µM]	Ratio IC50 [2]	inhibition [3]
O=c1[nH]c(=O)n2ncc(Cl)c2[nH]1	< 50	–	–	–
O=c1[nH]c(=S)[nH]c2c(I)cnn12	50	20.8	–	–
CCOc1ccc(-c2cnn3c(=O)[nH]c(=S)[nH]c23)cc1	–	15.5	–	–
Cc1ccc(-c2cc3[nH]c(=O)[nH]c(=O)n3n2)cc1	< 50	–	–	–
CC(C)(C)c1ccc(-c2cc3[nH]c(=O)[nH]c(=O)n3n2)cc1	< 50	–	–	–
COc1ccc(-c2cnn3c(=O)[nH]c(=S)[nH]c23)cc1	50	39.7	–	–
CC(C)(C)c1cc2[nH]c(=O)[nH]c(=O)n2n1	< 50	–	–	–
Cc1ccc(-c2cc3[nH]c(=S)[nH]c(=O)n3n2)cc1	50	19.3	–	–
O=c1[nH]c(=S)[nH]c2c(-c3ccc(S(F)(F)(F)(F)F)cc3)cnn12	–	0.04	800	Active
O=c1[nH]c(=S)[nH]c2cc(-c3ccc(Cl)cc3)nn12	50	33.5	–	–
O=c1[nH]c(=S)[nH]c2c(Cl)cnn12	50	27.6	–	–
O=c1[nH]c(=O)n2ncc(-c3ccccc3)c2[nH]1	< 50	–	–	–
O=c1[nH]c(=O)n2ncc(-c3ccc(Cl)cc3)c2[nH]1	< 50	–	–	–
Cc1ccc(-c2cnn3c(=O)[nH]c(=S)[nH]c23)cc1	50	1.7	–	–
O=c1[nH]c(=S)[nH]c2c(Br)cnn12	50	44.4	–	–
Cc1cc2[nH]c(=O)[nH]c(=O)n2n1	< 50	–	–	–
CC(C)(C)c1ccc(-c2cnn3c(=O)[nH]c(=O)[nH]c23)cc1	< 50	–	–	–
O=c1[nH]c(=O)n2nccc2[nH]1	< 50	–	–	–
O=c1[nH]c(=S)[nH]c2cc(C(F)(F)F)nn12	50	32.6	–	–
O=c1[nH]c(=S)[nH]c2c(-c3ccc([N+](=O)[O-])cc3)cnn12	–	0.58	–	–
O=c1[nH]c(=O)n2nc(-c3ccc(C(F)(F)F)cc3)cc2[nH]1	< 50	–	–	–
CC(C)(C)c1ccc(-c2cnn3c(=O)[nH]c(=S)[nH]c23)cc1	50	5.6	–	–
O=c1[nH]c(=S)[nH]c2c(-c3ccc(F)cc3)cnn12	50	10.5	–	–
O=c1[nH]c(=O)n2ncc(-c3ccc(Br)cc3)c2[nH]1	< 50	–	–	–
COc1ccc(-c2cc3[nH]c(=S)[nH]c(=O)n3n2)cc1	50	28.4	–	–
